Active and inactive are the calls of the source. The rule behind the calls is not given here.
What was measured:
[1] = test system: K562; assay: Relative resistance, ratio of IC50 for etoposide-resistant human K/VP.5 cells to IC50 for human K562 cells; format: functional
[2] = molecular target: DNA topoisomerase 2-alpha (Homo sapiens) (UniProt P11388); assay: Inhibition of full-length human recombinant topoisomerase 2-alpha mediated relaxation and cleavage of supercoiled pBR322 plasmid DNA to linear DNA by ethidium bromide staining based gel electrophoresis assay
Chain of DNA topoisomerase 2-alpha (Homo sapiens) (P11388 whole entry): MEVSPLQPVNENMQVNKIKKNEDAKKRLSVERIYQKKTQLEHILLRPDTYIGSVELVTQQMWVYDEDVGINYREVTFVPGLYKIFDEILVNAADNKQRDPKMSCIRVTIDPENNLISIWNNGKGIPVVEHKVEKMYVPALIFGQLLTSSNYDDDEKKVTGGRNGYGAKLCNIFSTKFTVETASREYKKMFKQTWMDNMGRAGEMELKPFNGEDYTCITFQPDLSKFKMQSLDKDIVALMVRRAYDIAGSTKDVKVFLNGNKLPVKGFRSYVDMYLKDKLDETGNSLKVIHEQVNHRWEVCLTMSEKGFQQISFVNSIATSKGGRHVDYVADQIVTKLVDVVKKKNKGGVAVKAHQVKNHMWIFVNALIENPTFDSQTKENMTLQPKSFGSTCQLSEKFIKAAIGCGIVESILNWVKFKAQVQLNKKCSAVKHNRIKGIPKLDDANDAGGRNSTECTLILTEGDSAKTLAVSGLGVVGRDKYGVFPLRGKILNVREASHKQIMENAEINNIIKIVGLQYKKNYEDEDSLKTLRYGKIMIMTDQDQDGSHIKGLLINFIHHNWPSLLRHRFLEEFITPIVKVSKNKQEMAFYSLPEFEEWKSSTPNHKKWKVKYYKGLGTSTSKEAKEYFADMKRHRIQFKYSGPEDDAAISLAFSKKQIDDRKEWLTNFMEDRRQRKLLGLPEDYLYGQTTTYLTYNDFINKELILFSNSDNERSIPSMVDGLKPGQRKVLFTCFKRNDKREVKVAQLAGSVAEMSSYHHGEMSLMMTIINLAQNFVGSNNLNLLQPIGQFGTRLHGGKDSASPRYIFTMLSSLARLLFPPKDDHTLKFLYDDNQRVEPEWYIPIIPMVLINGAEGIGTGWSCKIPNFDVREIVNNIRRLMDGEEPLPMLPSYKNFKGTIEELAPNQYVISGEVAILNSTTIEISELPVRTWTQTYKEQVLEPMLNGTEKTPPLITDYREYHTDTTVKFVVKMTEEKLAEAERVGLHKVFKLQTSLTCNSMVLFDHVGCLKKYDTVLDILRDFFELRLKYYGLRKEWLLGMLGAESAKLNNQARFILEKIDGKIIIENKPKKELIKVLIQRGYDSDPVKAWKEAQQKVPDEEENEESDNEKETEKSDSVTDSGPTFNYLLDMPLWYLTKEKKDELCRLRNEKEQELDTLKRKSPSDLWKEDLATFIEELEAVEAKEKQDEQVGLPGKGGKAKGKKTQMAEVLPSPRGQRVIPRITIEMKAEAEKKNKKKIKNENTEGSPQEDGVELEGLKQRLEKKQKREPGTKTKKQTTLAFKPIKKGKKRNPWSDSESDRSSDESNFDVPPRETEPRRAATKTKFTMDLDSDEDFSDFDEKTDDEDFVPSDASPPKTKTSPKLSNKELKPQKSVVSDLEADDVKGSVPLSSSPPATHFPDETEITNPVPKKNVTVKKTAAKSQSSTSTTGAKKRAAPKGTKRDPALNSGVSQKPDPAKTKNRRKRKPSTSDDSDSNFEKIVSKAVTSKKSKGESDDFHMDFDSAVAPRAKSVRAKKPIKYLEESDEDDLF
In short: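 Recombinant full-length human topoisomerase IIα with supercoiled pBR322 DNA at 37 °C. Components mixed on ice before drug addition. Complexes trapped with SDS; products run on ethidium bromide gels. Linear DNA identified against a HindIII-linearized marker; repeated on three days.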

[3] = test system: K562; assay: Induction of DNA double strand breaks in human K562 cells assessed as increase in gamma-H2AX level at 25 uM after 4 hrs by chemiluminescence analysis; format: functional, cell-based
In short: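 K562 cells (3.4 × 10^5/mL) exposed 4 h at 37 °C to 25 µM drug or DMSO. Lysed in Tris pH 6.7/SDS buffer; 50 µg protein on 14% SDS-PAGE, PVDF blot. Rabbit anti-γH2AX (1:1000, overnight), GAPDH loading control, HRP secondary. Chemiluminescence imaged by CCD.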

[4] = test system: SF-295; assay: Cytotoxicity against human SF295 cells assessed as cell growth at 50 uM by SRB assay; format: functional; conditions: read-out: Activity
[5] = test system: UACC-62; assay: Cytotoxicity against human UACC62 cells assessed as cell growth at 50 uM by SRB assay; format: functional; conditions: read-out: Activity
[6] = test system: RXF 393; assay: Cytotoxicity against human RXF393 cells assessed as cell growth at 50 uM by SRB assay; format: functional; conditions: read-out: Activity
[7] = test system: DU-145; assay: Cytotoxicity against human DU145 cells assessed as cell growth at 50 uM by SRB assay; format: functional; conditions: read-out: Activity
In short: (§1)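 Measured in the NCI-60 human tumour cell line panel using five-dose testing. Growth was recorded at each dose for each cell line, and a GI50 was derived for each line.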

[8] = Cytotoxicity against human Hs578T cells assessed as cell growth at 50 uM by SRB assay; format: functional; conditions: Hs-578T, read-out: Activity; in short: as §1
[9] = test system: MOLT-4; assay: Cytotoxicity against human MOLT4 cells by SRB assay; format: functional
In short: (§2)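 NCI-60 panel screen; 5-dose testing giving GI50 per cell line, plus a single 10 µM one-dose test. Method details not given beyond the NCI screen.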

[10] = test system: HCT-15; assay: Cytotoxicity against human HCT15 cells by SRB assay; format: functional; in short: as §1
[11] = test system: SW-620; assay: Cytotoxicity against human SW620 cells by SRB assay; format: functional; in short: as §2
[12] = test system: OVCAR-4; assay: Cytotoxicity against human OVCAR4 cells by SRB assay; format: functional; in short: as §2
[13] = Cytotoxicity against human NCI-ADR-RES cells by SRB assay; format: functional; in short: as §2
[14] = test system: MDA-MB-468; assay: Cytotoxicity against human MDA-MB-468 cells by SRB assay; format: functional; in short: as §2
[15] = test system: NCI-H322M; assay: Cytotoxicity against human NCI-H322M cells assessed as cell growth at 0.005 uM by SRB assay; format: functional; conditions: read-out: Activity
[16] = test system: HCT-15; assay: Cytotoxicity against human HCT15 cells assessed as cell growth at 0.005 uM by SRB assay; format: functional; conditions: read-out: Activity; in short: as §1
[17] = test system: SF-268; assay: Cytotoxicity against human SF268 cells assessed as cell growth at 0.005 uM by SRB assay; format: functional; conditions: read-out: Activity
[18] = test system: LOX IMVI; assay: Cytotoxicity against human LOXIMVI cells assessed as cell growth at 0.005 uM by SRB assay; format: functional; conditions: read-out: Activity
[19] = test system: OVCAR-5; assay: Cytotoxicity against human OVCAR5 cells assessed as cell growth at 0.005 uM by SRB assay; format: functional; conditions: read-out: Activity
[20] = Cytotoxicity against human NCI-ADR-RES cells assessed as cell growth at 0.005 uM by SRB assay; format: functional; conditions: read-out: Activity
[21] = test system: ACHN; assay: Cytotoxicity against human ACHN cells assessed as cell growth at 0.005 uM by SRB assay; format: functional; conditions: read-out: Activity
[22] = test system: TK-10; assay: Cytotoxicity against human TK10 cells assessed as cell growth at 0.05 uM by SRB assay; format: functional; conditions: read-out: Activity
[23] = test system: DU-145; assay: Cytotoxicity against human DU145 cells assessed as cell growth at 0.05 uM by SRB assay; format: functional; conditions: read-out: Activity; in short: as §1
[24] = test system: HOP-62; assay: Cytotoxicity against human HOP62 cells assessed as cell growth at 0.5 uM by SRB assay; format: functional; conditions: read-out: Activity; in short: as §1
[25] = test system: COLO 205; assay: Cytotoxicity against human COLO205 cells assessed as cell growth at 0.5 uM by SRB assay; format: functional; conditions: read-out: Activity
[26] = test system: SF-539; assay: Cytotoxicity against human SF539 cells assessed as cell growth at 0.5 uM by SRB assay; format: functional; conditions: read-out: Activity
[27] = test system: SK-MEL-2; assay: Cytotoxicity against human SK-MEL-2 cells assessed as cell growth at 0.5 uM by SRB assay; format: functional; conditions: read-out: Activity
[28] = test system: IGROV-1; assay: Cytotoxicity against human IGROV1 cells assessed as cell growth at 0.5 uM by SRB assay; format: functional; conditions: read-out: Activity; in short: as §1
[29] = test system: BT-549; assay: Cytotoxicity against human BT549 cells assessed as cell growth at 0.5 uM by SRB assay; format: functional; conditions: read-out: Activity
[30] = test system: NCI-H322M; assay: Cytotoxicity against human NCI-H322M cells assessed as cell growth at 5 uM by SRB assay; format: functional; conditions: read-out: Activity
[31] = test system: SF-268; assay: Cytotoxicity against human SF268 cells assessed as cell growth at 5 uM by SRB assay; format: functional; conditions: read-out: Activity
[32] = test system: SF-295; assay: Cytotoxicity against human SF295 cells assessed as cell growth at 5 uM by SRB assay; format: functional; conditions: read-out: Activity
[33] = test system: OVCAR-8; assay: Cytotoxicity against human OVCAR8 cells assessed as cell growth at 5 uM by SRB assay; format: functional; conditions: read-out: Activity
[34] = test system: RXF 393; assay: Cytotoxicity against human RXF393 cells assessed as cell growth at 5 uM by SRB assay; format: functional; conditions: read-out: Activity
[35] = test system: SR; assay: Cytotoxicity against human SR cells assessed as cell growth at 50 uM by SRB assay; format: functional; conditions: read-out: Activity
[36] = test system: HOP-62; assay: Cytotoxicity against human HOP62 cells assessed as cell growth at 50 uM by SRB assay; format: functional; conditions: read-out: Activity; in short: as §1
[37] = test system: NCI-H460; assay: Cytotoxicity against human NCI-H460 cells assessed as cell growth at 50 uM by SRB assay; format: functional; conditions: read-out: Activity
[38] = test system: NCI-H522; assay: Cytotoxicity against human NCI-H522 cells assessed as cell growth at 50 uM by SRB assay; format: functional; conditions: read-out: Activity
[39] = read-out: LC50 (the source's name)
[40] = read-out: pLC50 (the source's name) (converted)

Question: For `COc1cc([C@@H]2c3cc4c(cc3[C@@H](NC(=O)CN3CCN(CCCCCCN5CCN(CC(=O)N[C@@H]6c7cc8c(cc7[C@@H](c7cc(OC)c(O)c(OC)c7)[C@H]7C(=O)OC[C@@H]76)OCO8)CC5)CC3)[C@H]3COC(=O)[C@H]23)OCO4)cc(OC)c1O`, which “Ratio IC50” value [1] is on record?
Answer: 21.5

Question: And the “Effect on topoisomerase 2-alpha DNA cleavage (qualitative)” value [2]?
Answer: Dose-dependent effect

Question: What about the Activity [3] of the same compound?
Answer: Active

Question: What about the growth at 50 µM [4] of the same compound?
Answer: 1%

Question: And the growth at 50 µM [5]?
Answer: -5%

Question: What about the growth at 50 µM [6] of the same compound?
Answer: 7%

Question: What about the growth at 50 µM [7] of the same compound?
Answer: 7%

Question: What about the growth at 50 µM [8] of the same compound?
Answer: 9%

Question: What about the GI50 ([9]; read-out: GI50) of the same compound?
Answer: 0.233 µM

Question: And the CC50 [9, 39]?
Answer: > 50 µM

Question: And the TGI ([9]; read-out: TGI)?
Answer: > 50 µM

Question: And the GI50 ([9]; read-out: pGI50 (converted))?
Answer: 0.234 µM

Question: What about the CC50 [9, 40] of the same compound?
Answer: > 50.1 µM

Question: And the TGI ([9]; read-out: pTGI (converted))?
Answer: > 50.1 µM

Question: And the GI50 ([10]; read-out: GI50)?
Answer: > 50 µM

Question: And the CC50 [10, 39]?
Answer: > 50 µM

Question: And the TGI ([10]; read-out: TGI)?
Answer: > 50 µM

Question: And the GI50 ([10]; read-out: pGI50 (converted))?
Answer: > 50.1 µM

Question: What about the CC50 [10, 40] of the same compound?
Answer: > 50.1 µM

Question: And the TGI ([10]; read-out: pTGI (converted))?
Answer: > 50.1 µM

Question: And the GI50 ([11]; read-out: GI50)?
Answer: 1.6 µM

Question: What about the CC50 [11, 39] of the same compound?
Answer: > 50 µM

Question: What about the TGI ([11]; read-out: TGI) of the same compound?
Answer: > 50 µM

Question: What about the GI50 ([11]; read-out: pGI50 (converted)) of the same compound?
Answer: 1.58 µM

Question: And the CC50 [11, 40]?
Answer: > 50.1 µM

Question: What about the TGI ([11]; read-out: pTGI (converted)) of the same compound?
Answer: > 50.1 µM

Question: What about the GI50 ([12]; read-out: GI50) of the same compound?
Answer: 10.5 µM

Question: And the CC50 [12, 39]?
Answer: > 50 µM

Question: And the TGI ([12]; read-out: TGI)?
Answer: > 50 µM

Question: And the GI50 ([12]; read-out: pGI50 (converted))?
Answer: 10.5 µM

Question: And the CC50 [12, 40]?
Answer: > 50.1 µM

Question: And the TGI ([12]; read-out: pTGI (converted))?
Answer: > 50.1 µM

Question: What about the GI50 ([13]; read-out: GI50) of the same compound?
Answer: > 50 µM

Question: What about the CC50 [13, 39] of the same compound?
Answer: > 50 µM

Question: And the TGI ([13]; read-out: TGI)?
Answer: > 50 µM

Question: And the GI50 ([13]; read-out: pGI50 (converted))?
Answer: > 50.1 µM

Question: And the CC50 [13, 40]?
Answer: > 50.1 µM

Question: What about the TGI ([13]; read-out: pTGI) of the same compound?
Answer: > 50.1 µM

Question: And the GI50 ([14]; read-out: GI50)?
Answer: 1.72 µM

Question: What about the CC50 [14, 39] of the same compound?
Answer: 50 µM

Question: And the TGI ([14]; read-out: TGI)?
Answer: 12.3 µM

Question: And the GI50 ([14]; read-out: pGI50 (converted))?
Answer: 1.74 µM

Question: What about the CC50 [14, 40] of the same compound?
Answer: > 50.1 µM

Question: And the TGI ([14]; read-out: pTGI (converted))?
Answer: 12.3 µM

Question: And the growth at 0.005 µM [15]?
Answer: 98%

Question: What about the growth at 0.005 µM [16] of the same compound?
Answer: 90%

Question: And the growth at 0.005 µM [17]?
Answer: 97%

Question: And the growth at 0.005 µM [18]?
Answer: 98%

Question: And the growth at 0.005 µM [19]?
Answer: 93%

Question: And the growth at 0.005 µM [20]?
Answer: 104%

Question: What about the growth at 0.005 µM [21] of the same compound?
Answer: 94%

Question: And the growth at 0.05 µM [22]?
Answer: 98%

Question: And the growth at 0.05 µM [23]?
Answer: 103%

Question: What about the growth at 0.5 µM [24] of the same compound?
Answer: 98%

Question: And the growth at 0.5 µM [25]?
Answer: 60%

Question: What about the growth at 0.5 µM [26] of the same compound?
Answer: 71%

Question: What about the growth at 0.5 µM [27] of the same compound?
Answer: 105%

Question: What about the growth at 0.5 µM [28] of the same compound?
Answer: 89%

Question: And the growth at 0.5 µM [29]?
Answer: 62%

Question: What about the growth at 5 µM [30] of the same compound?
Answer: 99%

Question: What about the growth at 5 µM [31] of the same compound?
Answer: 20%

Question: And the growth at 5 µM [32]?
Answer: 50%

Question: And the growth at 5 µM [33]?
Answer: 92%

Question: What about the growth at 5 µM [34] of the same compound?
Answer: 66%

Question: What about the growth at 50 µM [35] of the same compound?
Answer: 1%

Question: And the growth at 50 µM [36]?
Answer: -22%

Question: And the growth at 50 µM [37]?
Answer: -28%

Question: And the growth at 50 µM [38]?
Answer: -16%

Source: ChEMBL document CHEMBL3588757, “Structure-based design, synthesis and biological testing of piperazine-linked bis-epipodophyllotoxin etoposide analogs” (Bioorg Med Chem, 2015)
